Assay results taken from ChEMBL document CHEMBL4330096, “Discovery of potent and selective 5-azaindazole inhibitors of leucine-rich repeat kinase 2 (LRRK2) - Part 1” (Bioorg Med Chem Lett, 2019).

How the values were obtained:
[1] = Lipophilicity, log D of the compound at pH 7.4; assay type: physicochemical; conditions: buffer
[2] = target: Serine/threonine-protein kinase Chk2 (Homo sapiens) (UniProt O96017); test: Inhibition of CHK2 (unknown origin) at 1 uM relative to control
How it was run: (§1)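 Single-point screen of each compound against a panel of 59 protein kinases, at 1 or 10 μM. The panel data are also summarised as a rescaled geometric mean selectivity score.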

[3] = target: AMP-activated protein kinase, AMPK (Homo sapiens) (UniProt P54646+O43741+P54619+Q9UGJ0+Q9Y478+Q13131+Q9UGI9); test: Inhibition of AMPK (unknown origin) at 1 uM relative to control; assay type: protein-complex assay; how it was run: as §1
[4] = target: Phosphorylase kinase (Homo sapiens) (UniProt P15735+P46020+P46019+Q93100+Q16816); test: Inhibition of PHK (unknown origin) at 1 uM relative to control; assay type: protein-complex assay
How it was run: (§2)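 Single-concentration screen of each compound against a 59-protein-kinase panel, run at 10 µM or 1 µM. Activity relative to control is shown as a heat map across the panel.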

[5] = target: Tyrosine-protein kinase Yes (Homo sapiens) (UniProt P07947); test: Inhibition of YES1 (unknown origin) at 1 uM relative to control
How it was run: (§3)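 Single-concentration screen across a panel of 59 protein kinases, with each compound tested at one fixed concentration. The read-out is residual kinase activity relative to control. Panel results are also condensed into a rescaled geometric mean (RGM) selectivity score.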

[6] = target: Aurora kinase B (Homo sapiens) (UniProt Q96GD4); test: Inhibition of Aurora B (unknown origin) at 1 uM relative to control; how it was run: as §1
Aurora kinase B (Homo sapiens), sequence (Q96GD4 whole entry): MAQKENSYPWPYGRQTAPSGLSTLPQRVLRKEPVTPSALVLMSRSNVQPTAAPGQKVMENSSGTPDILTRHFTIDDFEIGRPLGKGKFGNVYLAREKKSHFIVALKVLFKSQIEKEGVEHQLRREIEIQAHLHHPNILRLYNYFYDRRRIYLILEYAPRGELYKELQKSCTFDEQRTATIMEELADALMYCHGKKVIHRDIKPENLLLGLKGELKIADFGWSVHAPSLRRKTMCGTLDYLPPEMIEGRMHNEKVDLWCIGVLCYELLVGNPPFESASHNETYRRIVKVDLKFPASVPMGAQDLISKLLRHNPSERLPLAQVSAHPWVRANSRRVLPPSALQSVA

[7] = target: T1, MAP kinase-activated protein kinase 5 (Homo sapiens) (UniProt Q8IW41); test: Inhibition of PRAK (unknown origin) at 1 uM relative to control; how it was run: as §2
T1 sequence (whole entry): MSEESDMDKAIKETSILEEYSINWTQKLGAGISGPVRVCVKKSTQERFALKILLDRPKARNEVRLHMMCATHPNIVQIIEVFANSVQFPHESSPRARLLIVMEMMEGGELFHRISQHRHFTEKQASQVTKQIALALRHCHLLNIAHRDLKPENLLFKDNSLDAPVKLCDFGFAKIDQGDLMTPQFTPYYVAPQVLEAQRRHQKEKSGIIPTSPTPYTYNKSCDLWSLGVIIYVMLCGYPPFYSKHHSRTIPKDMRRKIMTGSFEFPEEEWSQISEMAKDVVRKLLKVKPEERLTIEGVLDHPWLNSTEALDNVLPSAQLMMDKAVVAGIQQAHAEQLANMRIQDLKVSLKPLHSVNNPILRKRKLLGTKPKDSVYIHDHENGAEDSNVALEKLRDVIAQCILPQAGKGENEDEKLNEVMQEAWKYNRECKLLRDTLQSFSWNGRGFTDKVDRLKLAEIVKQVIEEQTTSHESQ

[8] = target: Protein kinase C alpha type (Homo sapiens) (UniProt P17252); test: Inhibition of PKCa (unknown origin) at 1 uM relative to control; how it was run: as §2
[9] = target: Maternal embryonic leucine zipper kinase (Homo sapiens) (UniProt Q14680); test: Inhibition of MELK (unknown origin) at 1 uM relative to control; how it was run: as §2
Maternal embryonic leucine zipper kinase (Homo sapiens), sequence (Q14680 whole entry, looked up): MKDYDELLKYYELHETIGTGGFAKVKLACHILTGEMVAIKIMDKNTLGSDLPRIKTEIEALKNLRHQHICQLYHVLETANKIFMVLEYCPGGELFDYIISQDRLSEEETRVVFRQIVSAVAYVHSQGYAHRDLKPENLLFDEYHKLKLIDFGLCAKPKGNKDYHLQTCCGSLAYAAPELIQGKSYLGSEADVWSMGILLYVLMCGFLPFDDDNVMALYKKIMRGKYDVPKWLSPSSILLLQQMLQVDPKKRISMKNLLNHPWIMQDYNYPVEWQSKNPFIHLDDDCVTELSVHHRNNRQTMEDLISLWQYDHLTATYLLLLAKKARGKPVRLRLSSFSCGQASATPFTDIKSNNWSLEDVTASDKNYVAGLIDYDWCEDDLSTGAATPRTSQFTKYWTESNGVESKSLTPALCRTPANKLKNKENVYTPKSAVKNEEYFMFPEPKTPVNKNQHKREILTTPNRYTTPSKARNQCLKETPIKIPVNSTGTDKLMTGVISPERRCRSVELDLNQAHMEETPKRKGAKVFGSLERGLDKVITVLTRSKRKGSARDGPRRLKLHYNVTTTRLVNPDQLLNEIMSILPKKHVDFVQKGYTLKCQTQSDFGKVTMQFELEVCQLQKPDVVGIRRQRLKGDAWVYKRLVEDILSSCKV

[10] = target: Tyrosine-protein kinase Lck (Homo sapiens) (UniProt P06239); test: Inhibition of Lck (unknown origin) at 1 uM relative to control; how it was run: as §1
Tyrosine-protein kinase Lck (Homo sapiens), sequence (P06239 2-509 limits assumed): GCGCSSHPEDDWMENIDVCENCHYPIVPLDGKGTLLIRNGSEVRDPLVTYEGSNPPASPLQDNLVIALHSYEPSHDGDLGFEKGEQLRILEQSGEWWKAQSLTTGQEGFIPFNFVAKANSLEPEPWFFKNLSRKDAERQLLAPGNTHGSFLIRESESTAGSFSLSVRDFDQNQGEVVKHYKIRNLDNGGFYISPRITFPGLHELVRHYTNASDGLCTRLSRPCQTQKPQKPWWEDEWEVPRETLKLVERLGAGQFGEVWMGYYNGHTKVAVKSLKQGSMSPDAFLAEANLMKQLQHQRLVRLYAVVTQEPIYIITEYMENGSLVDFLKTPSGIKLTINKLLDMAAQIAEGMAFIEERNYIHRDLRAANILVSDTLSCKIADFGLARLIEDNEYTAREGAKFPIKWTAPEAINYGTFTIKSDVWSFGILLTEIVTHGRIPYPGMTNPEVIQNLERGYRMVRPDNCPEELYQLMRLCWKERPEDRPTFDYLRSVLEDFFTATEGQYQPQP

[11] = target: Ribosomal protein S6 kinase beta-1 (Homo sapiens) (UniProt P23443); test: Inhibition of S6K1 (unknown origin) at 1 uM relative to control; how it was run: as §3
Ribosomal protein S6 kinase beta-1 (Homo sapiens), sequence (P23443 whole entry, looked up): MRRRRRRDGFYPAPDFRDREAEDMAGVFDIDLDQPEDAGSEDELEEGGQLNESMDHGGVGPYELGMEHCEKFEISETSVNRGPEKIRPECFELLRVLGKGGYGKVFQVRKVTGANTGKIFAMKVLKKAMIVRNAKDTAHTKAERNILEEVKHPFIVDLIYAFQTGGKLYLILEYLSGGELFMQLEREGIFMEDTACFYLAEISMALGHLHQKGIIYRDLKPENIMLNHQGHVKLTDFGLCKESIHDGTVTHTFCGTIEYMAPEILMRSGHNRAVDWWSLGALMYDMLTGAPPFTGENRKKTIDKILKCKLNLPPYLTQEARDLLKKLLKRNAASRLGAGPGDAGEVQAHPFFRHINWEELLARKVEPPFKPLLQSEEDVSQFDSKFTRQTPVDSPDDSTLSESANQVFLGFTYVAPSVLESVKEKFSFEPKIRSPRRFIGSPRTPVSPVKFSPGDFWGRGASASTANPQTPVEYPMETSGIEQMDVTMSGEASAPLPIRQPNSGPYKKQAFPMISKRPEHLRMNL

[12] = target: Rho-associated protein kinase 2 (Homo sapiens) (UniProt O75116); test: Inhibition of ROCK2 (unknown origin) at 1 uM relative to control; how it was run: as §2
Rho-associated protein kinase 2 (Homo sapiens), sequence (O75116 whole entry, looked up): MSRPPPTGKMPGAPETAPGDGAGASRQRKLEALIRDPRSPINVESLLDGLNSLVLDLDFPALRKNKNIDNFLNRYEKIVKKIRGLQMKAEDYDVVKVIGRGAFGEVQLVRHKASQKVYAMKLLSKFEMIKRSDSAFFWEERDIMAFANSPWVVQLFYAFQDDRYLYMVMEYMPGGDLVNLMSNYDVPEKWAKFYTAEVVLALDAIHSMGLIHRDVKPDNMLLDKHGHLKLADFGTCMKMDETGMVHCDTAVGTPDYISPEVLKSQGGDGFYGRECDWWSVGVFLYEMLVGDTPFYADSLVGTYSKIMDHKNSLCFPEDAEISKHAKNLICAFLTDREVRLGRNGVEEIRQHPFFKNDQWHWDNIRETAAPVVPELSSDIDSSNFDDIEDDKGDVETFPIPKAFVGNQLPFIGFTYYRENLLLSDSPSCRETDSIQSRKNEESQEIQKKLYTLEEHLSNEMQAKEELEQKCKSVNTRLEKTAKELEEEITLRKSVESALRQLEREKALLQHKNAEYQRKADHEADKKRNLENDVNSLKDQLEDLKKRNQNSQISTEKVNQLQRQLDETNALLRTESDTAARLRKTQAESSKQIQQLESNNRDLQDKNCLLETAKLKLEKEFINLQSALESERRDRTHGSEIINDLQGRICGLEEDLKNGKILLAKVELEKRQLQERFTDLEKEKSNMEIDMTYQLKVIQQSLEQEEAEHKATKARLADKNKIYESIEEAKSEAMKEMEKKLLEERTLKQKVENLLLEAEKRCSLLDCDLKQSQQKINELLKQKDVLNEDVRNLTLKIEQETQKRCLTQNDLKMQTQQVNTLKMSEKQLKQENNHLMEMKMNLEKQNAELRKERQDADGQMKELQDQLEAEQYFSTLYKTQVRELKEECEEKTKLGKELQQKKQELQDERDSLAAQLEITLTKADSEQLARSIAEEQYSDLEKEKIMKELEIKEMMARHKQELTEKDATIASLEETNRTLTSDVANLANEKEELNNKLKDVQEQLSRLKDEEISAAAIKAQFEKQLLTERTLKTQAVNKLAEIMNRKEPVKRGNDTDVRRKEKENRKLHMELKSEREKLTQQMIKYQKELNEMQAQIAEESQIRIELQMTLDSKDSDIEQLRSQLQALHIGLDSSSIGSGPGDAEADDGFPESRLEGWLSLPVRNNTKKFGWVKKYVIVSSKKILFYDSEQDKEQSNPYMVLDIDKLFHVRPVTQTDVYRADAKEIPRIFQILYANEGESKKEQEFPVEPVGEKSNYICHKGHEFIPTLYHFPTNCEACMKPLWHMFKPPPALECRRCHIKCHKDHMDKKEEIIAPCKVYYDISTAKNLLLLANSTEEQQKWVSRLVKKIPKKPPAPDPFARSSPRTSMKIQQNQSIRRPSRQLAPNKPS

[13] = target: MAP kinase-interacting serine/threonine-protein kinase 2 (Homo sapiens) (UniProt Q9HBH9); test: Inhibition of MNK2 (unknown origin) at 1 uM relative to control; how it was run: as §2
[14] = Ratio of drug level in mouse brain to plasma; conditions: read-out: BPR
How it was run: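 Mice; ratio based on total (not unbound) compound concentrations in brain versus plasma.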

Serine/threonine-protein kinase Chk2 (Homo sapiens), sequence (O96017 whole entry): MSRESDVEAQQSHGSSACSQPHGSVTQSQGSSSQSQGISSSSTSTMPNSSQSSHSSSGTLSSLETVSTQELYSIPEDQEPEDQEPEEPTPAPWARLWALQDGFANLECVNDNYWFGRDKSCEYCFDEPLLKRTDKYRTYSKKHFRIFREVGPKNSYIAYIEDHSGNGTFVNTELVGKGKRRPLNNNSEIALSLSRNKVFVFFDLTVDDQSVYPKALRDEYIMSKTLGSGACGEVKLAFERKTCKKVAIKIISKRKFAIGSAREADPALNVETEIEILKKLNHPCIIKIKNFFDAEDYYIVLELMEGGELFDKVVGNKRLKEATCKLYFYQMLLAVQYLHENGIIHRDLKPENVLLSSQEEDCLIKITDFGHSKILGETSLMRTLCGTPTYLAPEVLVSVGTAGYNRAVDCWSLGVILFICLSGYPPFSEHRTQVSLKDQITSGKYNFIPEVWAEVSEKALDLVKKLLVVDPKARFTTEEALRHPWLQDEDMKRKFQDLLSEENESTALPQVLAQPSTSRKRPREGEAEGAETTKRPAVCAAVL

Cc1n[nH]c2ccnc(OC3CCCCC3)c12
logD [1]: > 4

c1cc(-c2n[nH]c3ccnc(OC4CCOCC4)c23)cc(N2CCOCC2)n1
inhibition [2]: 0% | inhibition [3]: 0% | inhibition [4]: 15% | inhibition [5]: 9% | inhibition [6]: 0% | inhibition [7]: 4% | inhibition [8]: 0% | inhibition [9]: 79% | inhibition [10]: 8% | inhibition [11]: 0% | inhibition [12]: 0% | inhibition [13]: 13%

CC(C)n1cc(-c2n[nH]c3ccnc(OC4CCOCC4)c23)cn1
inhibition [2]: 29% | inhibition [3]: 19% | inhibition [4]: 41% | inhibition [5]: 0% | inhibition [6]: 38% | inhibition [7]: 19% | inhibition [8]: 0% | inhibition [9]: 84% | inhibition [10]: 0% | inhibition [11]: 16% | inhibition [12]: 28% | inhibition [13]: 5%

Cc1n[nH]c2ccnc(NC3CCCCC3)c12
Kp [14]: 4
